Values after ≈ are worked out from the molar mass of the structure shown.
What was measured:
[1] = test system: Mycolicibacterium smegmatis; assay: In vitro cytotoxicity against Mycobacterium smegmatis CIP (103599) was determined; type: functional
Method in brief: (§1)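 Broth microdilution in Middlebrook 7H9. Stocks were made in DMSO and filter-sterilized (0.2 μm), then serially diluted 2-fold in water. Tubes were incubated at 37°C for 10-15 days, with a drug-free control tube in each experiment. MIC (μg/mL) is the lowest concentration giving no visible turbidity.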

Mycobacterium avium [2] = assay: In vitro cytotoxicity against Mycobacterium avium (CIP 103317) was determined; type: functional
Mycobacterium marinum = assay: In vitro cytotoxicity against Mycobacterium marinum (CIP 6423) was determined; type: functional; method in brief: as §1
[3] = test system: Mycobacterium tuberculosis; assay: In vitro minimum inhibitory concentration against Mycobacterium tuberculosis CIP 103471 was determined; type: functional
Method in brief: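 Broth microdilution in Middlebrook 7H9 with 10% ADC. DMSO stocks were filter-sterilised (0.2 μm nylon), then serially diluted 2-fold in water. Tubes were incubated at 37°C for 10-15 days alongside a drug-free control. MIC was the lowest concentration with no visible turbidity.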

Vero = assay: Minimal toxic dose that induced a reduction of 50% of cell growth in Vero cell line […]; type: functional, Chlorocebus sabaeus
Method in brief: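 VERO monolayers in Dulbecco's modified MEM with 2% fetal calf serum were seeded at 9'10⁴ cells per well in six-well plates. Compounds, dissolved in DMSO at 10 mg/mL initially, were added after 24 h. Five days later, cells were trypsinised and counted in a Neubauer chamber. MTD50 was the concentration giving 50% growth reduction versus control.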

Mycobacterium gordonae = assay: In vitro cytotoxicity against Mycobacterium gordonae (CIP 6427) was determined; type: functional; method in brief: as §1
Mycobacterium avium [4] = assay: In vitro cytotoxicity against Mycobacterium avium (CIP 103317) was determined

Row | Compound | MIC [1] | MIC (Mycobacterium avium [2]) | MIC (Mycobacterium marinum) | MIC [3] | MTD50 (Vero) | MIC (Mycobacterium gordonae) | MIC (Mycobacterium avium [4])
1 | O=C(Nc1ccc(CN2CCSCC2)cc1)c1ccc(-c2ccccc2)cc1 | > 16 µg/mL | > 16 µg/mL | > 16 µg/mL | > 16 µg/mL | 16 µg/mL | > 16 µg/mL | 
2 | NNC(=O)c1ccncc1 [ISONIAZID] | 64 µg/mL (≈ 467 µM) | 32 µg/mL (≈ 233 µM) | 16 µg/mL (≈ 117 µM) | 0.25 µg/mL (≈ 1.82 µM) | 32 µg/mL | 32 µg/mL (≈ 233 µM) | 
3 | c1ccc(-c2ccc(CNc3ccc(CN4CCSCC4)cc3)cc2)cc1 | > 16 µg/mL |  | 8 µg/mL (≈ 21.4 µM) | 0.5 µg/mL (≈ 1.33 µM) | 8 µg/mL | 8 µg/mL (≈ 21.4 µM) | 4 µg/mL (≈ 10.7 µM)
4 | CN[C@@H]1[C@H](O[C@H]2[C@H](O[C@H]3[C@H](O)[C@@H](O)[C@H](N=C(N)N)[C@@H](O)[C@@H]3N=C(N)N)O[C@@H](C)[C@]2(O)C=O)O[C@@H](CO)[C@H](O)[C@H]1O [STREPTOMYCIN] | 8 µg/mL (≈ 13.8 µM) | 4 µg/mL (≈ 6.88 µM) | 32 µg/mL (≈ 55 µM) | 0.5 µg/mL (≈ 0.86 µM) | >64 µg/mL | 16 µg/mL (≈ 27.5 µM) | 
5 | C[N+](C)(Cc1ccc(-c2ccccc2)cc1)c1ccc(CN2CCSCC2)cc1.[I-] | > 16 µg/mL | 16 µg/mL | 16 µg/mL | 8 µg/mL | 16 µg/mL | 8 µg/mL | 
6 | CN(Cc1ccc(-c2ccccc2)cc1)c1ccc(CN2CCSCC2)cc1 | > 16 µg/mL | 4 µg/mL (≈ 10.3 µM) | 8 µg/mL (≈ 20.6 µM) | 0.5 µg/mL (≈ 1.29 µM) | 8 µg/mL | > 16 µg/mL | 

Reference: ChEMBL document CHEMBL1130838, “N-[4-(1,1'-biphenyl)methyl]-4-(4-thiomorpholinylmethyl) benzenamines as non-oxazolidinone analogues of antimycobacterial U-100480” (1998)
